# Assay results collected from several papers.
# Lines come from different studies, so protocols differ.
# Target: Serine/threonine-protein kinase MAK (MAK, Homo sapiens, UniProt P20794)
# Residues used in one study (P20794 1-623): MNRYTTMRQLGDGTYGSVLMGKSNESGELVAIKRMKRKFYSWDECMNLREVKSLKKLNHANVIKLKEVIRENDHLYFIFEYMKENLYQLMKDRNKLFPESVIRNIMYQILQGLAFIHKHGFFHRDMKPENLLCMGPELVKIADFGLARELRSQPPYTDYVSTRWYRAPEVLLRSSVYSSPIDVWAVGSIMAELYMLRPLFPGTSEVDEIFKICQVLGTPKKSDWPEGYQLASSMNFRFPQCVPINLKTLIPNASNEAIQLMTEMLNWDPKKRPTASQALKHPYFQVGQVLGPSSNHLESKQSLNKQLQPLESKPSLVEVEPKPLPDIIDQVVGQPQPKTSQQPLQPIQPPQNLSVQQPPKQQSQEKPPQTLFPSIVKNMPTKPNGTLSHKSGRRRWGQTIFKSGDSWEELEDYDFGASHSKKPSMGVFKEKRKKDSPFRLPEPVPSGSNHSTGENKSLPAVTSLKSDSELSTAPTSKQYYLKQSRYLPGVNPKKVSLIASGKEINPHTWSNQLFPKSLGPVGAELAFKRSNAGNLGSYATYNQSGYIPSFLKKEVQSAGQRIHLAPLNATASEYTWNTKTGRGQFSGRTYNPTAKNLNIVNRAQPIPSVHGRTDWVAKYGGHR
test,setting,quantity,value,SMILES
"cell-free assay, competition with immobilised ligand",0.1 µM,remaining binding,99%,CC(C)CC(=O)N1CCc2nc(-c3ccc(Br)cc3)nc(N(C)Cc3ccccc3)c2C1
"enzyme activity, inhibitor",10 µM,remaining activity,120%,Cc1sc(C(=O)NC2COC2)cc1-n1cc(NC(=O)Nc2c(F)cccc2Cl)cn1
"enzyme activity, inhibitor",1 µM,inhibition,3%,CN1CC(Oc2cnc(C#N)cc2-c2ccn3nc(NC(=O)C4CC4)cc3c2)C1
enzyme activity,23.5 nM,remaining activity,93%,Cc1ccc(C(=O)Nc2ccc(CN3CCN(C)CC3)c(C(F)(F)F)c2)cc1C#Cc1cnc2cccnn12
"binding, competition with immobilised ligand",1 µM,remaining binding,89%,NS(=O)(=O)c1cc(NC(=O)C2(c3ccccc3Cl)CC2)ccc1Oc1cccc(Cl)c1
"enzyme activity, inhibitor",5 µM,remaining activity,97.6%,O=C(Nc1cnn(-c2csc(C(=O)NC3COC3)c2)c1)Nc1c(F)cccc1Cl
cell-free assay,20 µM,remaining signal,7.9%,Nc1ncnc2occ(-c3ccc(NC(=O)Nc4cc(C(F)(F)F)ccc4F)cc3)c12
"enzyme activity, inhibitor",1 µM,activity vs control,120%,Cc1ccc(C(=O)NCc2ccsc2)cc1C#Cc1cn(C(C)C)c2ncnc(N)c12
